PMC4423195 (Cell Death and Differentiation, 2015)
“Also recorded” adds a separate entry of the source.

Tests used:
HT22 cells [1] = experiment: FITC-Aβ42O binding/uptake in HT22 cells; type: cell-based, mouse; conditions: FITC-Aβ42O 0.1 μM, 2 h; MAB1965 1 : 500, MnCl2 0.5 mM or MgCl2 5 mM; n=4 replicates
HT22 cells [2] = experiment: H2DCF general ROS imaging; type: cell-based, mouse; conditions: Aβ42O 1 μM, 2 h, n=6
Procedure, shortened: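 HT22 cells pretreated 45 min (methods; legend gives 1 h) with or without HUTS-4 (1:250), MAB1965 (1:250) or Nox inhibitor III (40 nM), then Aβ42 oligomers (1 μM, 2 h). After PBS wash, loaded with H2DCF at 50 nM final in HBSS for 15 min at 37°C. Live-cell fluorescence imaging at 37°C under identical acquisition settings.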

HT22 cells [3] = experiment: JC-1 mitochondrial membrane potential imaging; type: cell-based, mouse; conditions: Aβ42O 1 μM, 2 h; HUTS-4 1 : 250, MAB1965 1 : 250, Nox inhibitor 40 nM; n=6
Procedure, shortened: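 HT22 cells pre-exposed 45 min (methods; legend says 1 h) to HUTS-4 (1:250), MAB1965 (1:250), Nox inhibitor III (40 nM) or none, then Aβ42 oligomers (1 μM, 2 h). Washed, incubated with JC-1 (0.5 μM final, PBS) 15 min at 37°C. Live-cell imaging at 37°C; membrane potential expressed as green/red ratio.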

HT22 cells [4] = experiment: Mitosox-Red mitochondrial superoxide imaging; type: cell-based, mouse; conditions: Aβ42O 1 μM, 2 h, n=6
Procedure, shortened: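 Following 45 min (methods; 1 h per legend) pretreatment ± HUTS-4 (1:250), MAB1965 (1:250) or Nox inhibitor III (40 nM), HT22 cells received Aβ42 oligomers (1 μM, 2 h). Washed, given Mitosox-Red at 5 μM final in PBS for 15 min at 37°C, washed again, fixed and imaged by confocal microscopy with identical settings.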

14-3-3/SSH1 complex = experiment: 14-3-3/SSH1 complex, co-immunoprecipitation in HT22 cells; type: cell-based, mouse (HT22 mouse cell line); conditions: Aβ42O 1 μM, 2 h
[5] = molecular target: β1-integrin-Fc (extracellular domain fused with human IgG-Fc) (Homo sapiens, UniProt P05556); experiment: ELISA binding of biotin-Aβ42 to purified β1-integrin-Fc; conditions: n=4 replicates
Chain of β1-integrin-Fc (extracellular domain fused with human IgG-Fc) (P05556 21-728): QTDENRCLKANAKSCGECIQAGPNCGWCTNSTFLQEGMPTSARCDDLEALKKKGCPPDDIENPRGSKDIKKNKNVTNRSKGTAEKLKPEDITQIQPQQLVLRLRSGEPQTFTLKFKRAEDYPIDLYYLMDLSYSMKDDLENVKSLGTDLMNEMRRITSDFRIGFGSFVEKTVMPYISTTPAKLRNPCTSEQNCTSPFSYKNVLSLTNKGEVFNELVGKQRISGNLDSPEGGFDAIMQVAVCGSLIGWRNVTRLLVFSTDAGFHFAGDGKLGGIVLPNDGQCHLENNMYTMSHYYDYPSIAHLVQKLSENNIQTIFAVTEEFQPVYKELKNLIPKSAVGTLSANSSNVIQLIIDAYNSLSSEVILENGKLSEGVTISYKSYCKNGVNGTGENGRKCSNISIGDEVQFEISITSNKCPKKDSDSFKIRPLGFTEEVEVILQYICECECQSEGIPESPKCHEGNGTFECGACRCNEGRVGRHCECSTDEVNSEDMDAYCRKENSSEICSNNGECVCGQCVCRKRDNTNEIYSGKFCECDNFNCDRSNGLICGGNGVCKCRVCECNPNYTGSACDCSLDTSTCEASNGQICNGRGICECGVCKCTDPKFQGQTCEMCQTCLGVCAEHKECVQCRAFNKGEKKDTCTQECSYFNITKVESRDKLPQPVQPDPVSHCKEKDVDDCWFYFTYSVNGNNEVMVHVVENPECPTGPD

[6] = tested on: DIV21 primary hippocampal neurons; experiment: FITC-Aβ42O binding to DIV21 primary hippocampal neurons; type: cell-based; conditions: 100 nM FITC-Aβ42O, 1 h, 37 °C
Cofilin (mitochondrial) = experiment: Translocation of Cofilin to mitochondria in HT22 cells; type: cell-based, mouse (HT22 mouse cell line); conditions: Aβ42O 1 μM; 0, 2, 4 h; n=4 replicates
Procedure, shortened: (§1)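 HT22 cells exposed to Aβ42 oligomers (1 μM) for 0, 2 or 4 h. Intact mitochondria separated from cytosol with a commercial isolation kit. Protein measured by BCA. Equal amounts run on SDS-PAGE, blotted to nitrocellulose, probed and detected by peroxidase secondary/ECL. Bands quantified densitometrically; n=4 replicates, t-test.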

Vinculin = experiment: FC-enriched fractionation of primary cortical neurons, Vinculin; type: cell-based, mouse; conditions: Aβ42O 1 μM, 2 h, n=3 replicates
Procedure, shortened: (§2)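 DIV14 cortical neurons from P0 WT or Cofilin+/− pups given Aβ42 oligomers (1 μM, 2 h). Cytosol extracted with saponin buffer (0.1% saponin, 25 mM HEPES, 75 mM potassium acetate) 10 min on ice; residue taken up in 2× SDS sample buffer with sonication (focal-contact fraction). Talin/Vinculin immunoblotted and normalized to vehicle controls set at 100%; n=3, t-test.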

PSD95 = PSD95 staining in DIV21 hippocampal neurons; type: cell-based, mouse; conditions: Aβ42O 1 μM, 2 h, n=4–6 replicates
Procedure, shortened: (§3)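 Hippocampal neurons from P0 WT or Cofilin+/− pups grown on poly-D-lysine to DIV21, then given Aβ42 oligomers (1 μM, 2 h). Fixed in 4% paraformaldehyde 15 min at RT, serum-blocked, primary antibody (Drebrin or PSD95) overnight at 4°C, secondary 45 min at RT; F-actin stained by rhodamine-phalloidin. Mean intensity measured in spine-containing neurites; n=4–6, ANOVA with Tukey test.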

[7] = tested on: transferrin receptor (TfR); experiment: Cell surface biotinylation, surface TfR in HT22 cells; type: cell-based, mouse (HT22 mouse cell line); conditions: Aβ42O 1 μM, 2 h or FN coating; surface/total; n⩾3 replicates
focal Vinculin = experiment: Focal Vinculin immunostaining in DIV21 primary hippocampal neurons; type: cell-based; conditions: Aβ42O 1 μM, 2 h, n=5 replicates
PrP^c = type: cell-based, mouse (HT22 mouse cell line)
β1-integrin = type: cell-based, mouse (HT22 mouse cell line); conditions: Aβ42O 1 μM, 2 h; direct immunoblotting (total)
Talin [8] = experiment: FC-enriched fractionation of primary cortical neurons, Talin; type: cell-based, mouse; conditions: Aβ42O 1 μM, 2 h, n=3 replicates
Procedure, shortened: as §2

Drebrin = Drebrin staining in DIV21 hippocampal neurons; type: cell-based, mouse; conditions: Aβ42O 1 μM, 2 h, n=4–6 replicates
Procedure, shortened: as §3

F-actin = F-actin staining in DIV21 hippocampal neurons; type: cell-based, mouse; conditions: Aβ42O 1 μM, 2 h, n=4–6 replicates
Procedure, shortened: as §3

[9] = tested on: Cofilin (phospho-Cofilin); experiment: Cytosolic phospho-Cofilin in HT22 cells; type: cell-based, mouse (HT22 mouse cell line); conditions: Aβ42O 1 μM; 0, 2, 4 h
Procedure, shortened: as §1

Talin [10] = experiment: FC-enriched fractionation of HT22 cells, Talin; type: cell-based, mouse (HT22 mouse cell line); conditions: Aβ42O (1 μM in text; 0, 0.25, 2 μM for 0, 2, 4 h in Figure S3 legend)
Procedure, shortened: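 HT22 cells exposed to Aβ42 oligomers. Cytosolic proteins released with saponin buffer (0.1% saponin, 25 mM HEPES, 75 mM potassium acetate) for 10 min on ice. Remaining membrane/cytoskeletal proteins extracted in 2× SDS sample buffer with sonication to give the focal-contact-enriched fraction. Talin detected by immunoblot with ECL.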

HT22 cells [11] = experiment: Annexin V/PI apoptosis assay, HT22 cells; type: cell-based, mouse; conditions: Aβ42O 1 μM, 24 h / 18 h, 1% FBS; n=4 replicates
Procedure, shortened: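 HT22 cells transfected for 48 h with Lipofectamine 2000 with control or SSH1 siRNA (100 nM final), then exposed to Aβ42 oligomers (1 μM, 18 h) in 1% FBS medium. Cells stained on coverslips with FITC-Annexin V and propidium iodide for 20 min at 25°C in the dark, PBS-washed and imaged by fluorescence confocal microscopy. Annexin V marks early apoptosis, PI late apoptosis.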

SSH1/Cofilin complex = experiment: SSH1/Cofilin complex, co-immunoprecipitation in HT22 cells; type: cell-based, mouse (HT22 mouse cell line); conditions: Aβ42O 1 μM, 2 h; n=3 replicates
[12] = SDS-PAGE/immunoblotting of Aβ42 oligomer preparations; type: physicochemical; conditions: immunoblotting of Aβ42O preparation
[13] = tested on: Cofilin (phospho-Cofilin); experiment: Immunoblot of phospho-Cofilin in primary cortical neurons; type: cell-based, mouse; conditions: Aβ42O 1 μM, 2 h, n=4 replicates
activated β1-integrin = experiment: FITC-HUTS-4 staining of activated β1-integrin in primary hippocampal neurons; type: cell-based; conditions: DIV14 fixed and permeabilized neurons; Aβ42O 1 μM, 2 h; n=4 replicates
[14] = HUTS-4 1 : 250, MAB1965 1 : 250, Nox inhibitor 40 nM
[15] = DIV14 Cofilin^+/− cortical neurons

[Cl][Mn][Cl] [MnCl2]
effect on FITC-Aβ42O binding to HT22 cells (HT22 cells [1]): significantly reduced

c1ccc(Cn2nnc3c(Sc4nc5ccccc5o4)ncnc32)cc1 [NOX inhibitor]
prevention of Aβ42O-induced change in H2DCF (HT22 cells [2]; [14]): significantly prevented such changes | extent of restoration of JC-1 membrane potential (HT22 cells [3]): not fully restored | prevention of Aβ42O-induced change in Mitosox-Red (HT22 cells [4]; [14]): significantly prevented such changes

Cc1c(C)c2c(c(C)c1O)CCC(C)(C(=O)O)O2 (stereo not shown) [Trolox]
restoration of 14-3-3/SSH1 complexes reduced by Aβ42O (14-3-3/SSH1 complex; prior treatment 30 min, MAB1965 1:250 or Trolox 200 µM): largely restored

Aβ42 monomers: freshly solubilized monomer; tested as biotin-Aβ42M
binding to β1-integrin-Fc, monomers and fibrils ([5]; 5 mM MgCl2, biotin-Aβ42M or biotin-Aβ42F): bound poorly to β1-integrin-Fc

FITC-Aβ42O: FITC-Aβ1-42 (American Peptide), oligomer preparation
FITC-Aβ42O binding to neurons (localisation) [6]: associated with dendrites and dendritic spines

amyloid-β protein 1–42 oligomers [Aβ42O]
translocation of Cofilin to mitochondria (Cofilin (mitochondrial)): rapidly increased the translocation of Cofilin to mitochondria | effect on FC Vinculin, Cofilin^+/− neurons (Vinculin; [15]): did not significantly deplete Vinculin and Talin | effect on FC-enriched/focal Vinculin, WT primary neurons (Vinculin; DIV14 cortical neurons): saliently reduced FC-enriched but not cytosolic (cyto) Vinculin and Talin; also recorded: depleted focal Vinculin and Talin | effect on PSD95, WT neurons (PSD95; spine-containing neurites): significantly depleted F-actin, Drebrin, and PSD95 | effect on PSD95, Cofilin^+/− neurons (PSD95; Cofilin^+/−): no significant effects | effect on surface TfR [7]: no significant effect on surface TfR | focal Vinculin immunoreactivity in spine-containing dendrites (focal Vinculin): significantly reduced focal Vinculin immunoreactivity | effect on surface PrP^c (PrP^c): unaffected | effect on total β1-integrin (β1-integrin): without altering total β1-integrin | 14-3-3/SSH1 complexes (14-3-3/SSH1 complex): reduced 14-3-3/SSH1 complexes | effect on FC Talin, Cofilin^+/− neurons (Talin [8]; [15]): did not significantly deplete Vinculin and Talin | effect on FC-enriched/focal Talin, WT primary neurons (Talin [8]; DIV14 cortical neurons): saliently reduced FC-enriched but not cytosolic (cyto) Vinculin and Talin; also recorded: depleted focal Vinculin and Talin | ROS levels (H2DCF) (HT22 cells [2]): increased ROS levels | effect on Drebrin, WT neurons (Drebrin; spine-containing neurites): significantly depleted F-actin, Drebrin, and PSD95 | effect on Drebrin, Cofilin^+/− neurons (Drebrin; Cofilin^+/−): no significant effects | effect on F-actin, WT neurons (F-actin; spine-containing neurites): significantly depleted F-actin, Drebrin, and PSD95 | effect on F-actin, Cofilin^+/− neurons (F-actin; Cofilin^+/−): no significant effects | phospho-Cofilin in the cytosol [9]: decreasing phospho-Cofilin in the cytosol | effect on FC-enriched Talin, HT22 cells (Talin [10]): saliently reduced FC-enriched but not cytosolic (cyto) Vinculin and Talin | induction of early (Annexin V) and late (PI) apoptosis (HT22 cells [11]): significant induction of early (Annexin V) and late (PI) apoptosis | SSH1/Cofilin complexes (SSH1/Cofilin complex): significantly increased SSH1/Cofilin complexes | mitochondrial superoxide (Mitosox-Red) (HT22 cells [4]): increased mitochondrial superoxide (Mitosox-Red) | oligomeric state on SDS-PAGE [12]: contained SDS-resistant dimers, trimers, and tetramers | Cofilin dephosphorylation/activation ([13]; WT primary cortical neurons): significantly induced Cofilin dephosphorylation/activation | Cofilin dephosphorylation in β1-integrin cKO neurons ([13]; β1-integrin cKO neurons (Lenti-Cre-mRFP)): absent in β1-integrin cKO neurons | reduction of FITC-HUTS-4-positive activated β1-integrin (activated β1-integrin): > 50% | binding to β1-integrin-Fc with MnCl2 ([5]; MnCl2 0.5 mM): essentially eliminated Aβ42O binding; also recorded: failed to support Aβ42O binding to β1-integrin-Fc | binding to β1-integrin-Fc in the absence of cation ([5]; no cation / absence of Mg^2+): did not bind to β1-integrin-Fc; also recorded: minimal binding

fibronectin [FN]
effect on surface TfR [7]: modestly, but significantly, increased surface/total transferrin receptor (TfR) | effect on surface PrP^c (PrP^c): unaffected
